High-throughput results (PubChem BioAssay)
Hep lipid drop: modulators of hepatic lipid droplet formation; AML12 mouse hepatocytes, oleate lipid droplets, BODIPY imaging; inhibition, % at 6.5 µM; actives 0.4% (n = 240,000);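 active = lipid droplet intensity inhibited by at least 50%, with more than 500 cells counted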
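Test system: AML12 mouse liver cells; schedule: overnight exposure; technique: high-content imaging of BODIPY-stained droplets and DAPI nuclei; read-out: % inhibition of corrected integrated BODIPY droplet signal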
PHOSPHO1 inh: PHOSPHO1 (human) inhibition; Q8TCT1; recombinant PHOSPHO1, absorbance phosphatase assay; inhibition, % at 13.3 µM; actives 1.1% (n = 290,000); in the data active = inhibition above about 60%
CHT inh: inhibitors of human choline transporter CHT; actives 0.86% (n = 310,000); CHT-expressing cells, membrane potential dye, choline response; stronger effect = lower value; B-score at 10 µM; AID 488975; Q9GZV3;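 active = B-score over 3 SD under the library average, and starting fluorescence ratio not unusually high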;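 also: choline stimulus applied at its EC90 after an EC20 pre-addition; B-score computed on integrated fluorescence ratio after choline addition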
Target sequence (Q9GZV3 whole entry, looked up): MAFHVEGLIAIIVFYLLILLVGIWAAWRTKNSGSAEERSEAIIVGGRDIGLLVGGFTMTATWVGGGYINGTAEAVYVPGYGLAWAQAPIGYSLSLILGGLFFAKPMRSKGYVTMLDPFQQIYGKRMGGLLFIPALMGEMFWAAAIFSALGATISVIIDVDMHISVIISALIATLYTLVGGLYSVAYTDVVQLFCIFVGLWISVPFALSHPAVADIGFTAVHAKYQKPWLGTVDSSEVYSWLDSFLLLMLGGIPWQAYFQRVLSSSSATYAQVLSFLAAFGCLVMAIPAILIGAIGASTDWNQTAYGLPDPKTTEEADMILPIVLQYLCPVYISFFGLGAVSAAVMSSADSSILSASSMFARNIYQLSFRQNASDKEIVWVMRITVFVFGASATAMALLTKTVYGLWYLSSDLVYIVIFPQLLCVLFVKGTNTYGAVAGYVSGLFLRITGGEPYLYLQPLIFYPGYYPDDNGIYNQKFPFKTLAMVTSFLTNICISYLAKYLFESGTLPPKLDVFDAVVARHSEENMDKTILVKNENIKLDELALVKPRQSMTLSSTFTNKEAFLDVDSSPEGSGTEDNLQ
HSF1 activator: increases HSF-1 driven luciferase reporter signal; NIH3T3-HGL HSF-1 luciferase reporter, MG132, 8 h; 100% = twice DMSO control signal; activation, % at 9 µM; actives 1.7% (n = 300,000);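 active = mean replicate activation of at least 50% with a set share of replicates each reaching 50%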;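 also: 0% = median of the neutral control wells and 100% = twice that signal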
CHT PAM: allosteric activators of human choline transporter CHT; CHT-expressing cells, membrane potential dye, choline EC20; stronger effect = higher value; LV-AA mutant CHT in HEK293 cells; B-score at 10 µM; actives 0.49% (n = 310,000);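 active = initial fluorescence not abnormally high and integrated response B-score, plate-corrected, over 3 SD above library mean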
HSF1 inhib: HSF1 inhibition; NIH3T3-HGL HSE-luciferase, MG132-induced, luminescence 8 h; stronger effect = lower value; activity change, negative = inhibition, % at 7.5 µM (by protocol); actives 0.77% (n = 300,000); AID 2098;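 active = more than half of replicate wells show activity change below -50%, luminescence cut by over half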;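 also: luciferase reports HSF-1 transcriptional activity via heat shock element; 0% = median of DMSO wells and -100% = zero luminescence signal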
Lipid drop inh: confirmation of inhibitors of hepatic lipid droplet formation; shares compounds with Hep lipid drop; AML12 mouse hepatocytes, BODIPY lipid droplet imaging; droplets induced with 100 µM oleic acid; inhibition, % at 5.2 µM; actives 65% (n = 870); AID 463183;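 active = inhibition of lipid droplet metric at least 50%, with more than 300 cells in each of four replicates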;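 also: plate controls were DMSO with oleic acid for no effect and 5 µM Triacsin-C for full effect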
AML12 cytotox: toxic to AML12 mouse hepatocytes in counter-screen. shares compounds with Hep lipid drop. DAPI nuclear morphology cytotoxicity imaging; stronger effect = higher value; cells fed 100 µM oleate overnight. z-score at 5 µM. actives 3% (n = 870); in the data active = z-score above about 6.3;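 also: compound exposure lasted overnight at 37 °C before fixation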
AML12 tox ATP: AML12 hepatocyte cytotoxicity, confirmed. shares compounds with Hep lipid drop. AML12 mouse hepatocyte viability, ATP luminescence; cells loaded with 100 µM oleic acid. cytotoxicity, % at 50 µM. 530 tested, under 10 active;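 active = cytotoxicity above 50% in each of four replicates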;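 also: compound exposure lasted overnight at 37 °C before the ATP read; 0% = DMSO-treated cells and 100% = wells with no cells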
The depositor's hits bear a star. Compounds with a hit are over-represented: about 4.9% of the library has one in this group of screens.

COc1ccc(C2(c3ccc(OC)cc3)NC(=O)N(CC(=O)Nc3ccccc3C)C2=O)cc1 was read as Hep lipid drop 60*, PHOSPHO1 inh 10, CHT inh inactive, HSF1 activator 42, CHT PAM inactive, HSF1 inhib 15, Lipid drop inh 104*, AML12 cytotox -0.77 and AML12 tox ATP 11.
For S=c1[nH]c(-c2ccccc2)cn1/N=C/c1ccc(Br)cc1 the results were Hep lipid drop -1, PHOSPHO1 inh -62, CHT inh inactive and CHT PAM inactive.
Screening O=C(Nc1sc2c(c1C(=O)NC1CC1)CCCCCC2)c1ccco1 returned Hep lipid drop 0, PHOSPHO1 inh 10, CHT inh inactive, HSF1 activator 4, CHT PAM inactive and HSF1 inhib 11.
Screening CCSC1=NCCN1C(=O)C(C)(C)Oc1ccc(Cl)cc1 returned Hep lipid drop 4, PHOSPHO1 inh 42, CHT inh inactive, HSF1 activator -2, CHT PAM inactive and HSF1 inhib 4.
Cc1ccc(-c2nnc(OCc3cccnc3)c3ccccc23)cc1 was read as Hep lipid drop 67*, PHOSPHO1 inh 34, CHT inh inactive, HSF1 activator -3, CHT PAM inactive, HSF1 inhib 7, Lipid drop inh 86*, AML12 cytotox 0.77 and AML12 tox ATP 15.
For O=c1c2nccnc2[nH]c(=S)n1Cc1ccccc1Cl the results were Hep lipid drop 7, PHOSPHO1 inh -78, CHT inh inactive, HSF1 activator 2, CHT PAM inactive and HSF1 inhib 0.
C=C(C)Cn1c(N2CCC(Cc3ccccc3)CC2)nc2c1c(=O)[nH]c(=O)n2C was read as Hep lipid drop 64*, PHOSPHO1 inh -26, CHT inh inactive, HSF1 activator -6, CHT PAM inactive, HSF1 inhib -3, Lipid drop inh 107*, AML12 cytotox -0.55 and AML12 tox ATP -2.
`O=C(NCc1ccc2c(c1)OCO2)c1cc(-c2ccccc2)c(N2CCOCC2)s1` gave Hep lipid drop 73*, PHOSPHO1 inh 32, CHT inh inactive, HSF1 activator 7, CHT PAM inactive, HSF1 inhib 2, Lipid drop inh 109*, AML12 cytotox -1.1 and AML12 tox ATP -8.
COc1ccc(CCNC(=O)c2cc3c(F)cccc3s2)cc1OC was read as Hep lipid drop 77*, PHOSPHO1 inh 17, CHT inh inactive, HSF1 activator 13, CHT PAM inactive, HSF1 inhib -2, Lipid drop inh 74*, AML12 cytotox -0.2 and AML12 tox ATP 3.
For CCOc1ccccc1N=Nc1c(C)[nH]n(-c2ccccc2)c1=O the results were Hep lipid drop 76*, PHOSPHO1 inh -7, CHT inh inactive, HSF1 activator 9, CHT PAM inactive, HSF1 inhib 1, Lipid drop inh 13 and AML12 cytotox 0.31.
For COc1ccc(N(CC(=O)NCCC2=CCCCC2)S(=O)(=O)c2ccc(C)cc2)cc1 the results were Hep lipid drop 16, PHOSPHO1 inh 12, CHT inh inactive, HSF1 activator 19, CHT PAM inactive and HSF1 inhib 9.
`COC(=O)Cc1ccc(NC(=S)NCc2ccc(OC)cc2)cc1` gave Hep lipid drop 1, PHOSPHO1 inh 15, CHT inh inactive, HSF1 activator 22, CHT PAM inactive and HSF1 inhib 1.
For Cc1ccc(-c2cc(C(=O)NC3=NCCS3)c3cc(Br)ccc3n2)o1 the results were Hep lipid drop 107*, PHOSPHO1 inh 21, CHT inh inactive, HSF1 activator 22, CHT PAM inactive, HSF1 inhib 0, Lipid drop inh 4 and AML12 cytotox -0.45.
For Cc1[nH]c2ccccc2c1/C=N/Nc1ccccc1[N+](=O)[O-] the results were Hep lipid drop 85*, PHOSPHO1 inh 16, CHT inh inactive, HSF1 activator 22, CHT PAM inactive, HSF1 inhib 16, Lipid drop inh 114* and AML12 cytotox 0.4.
`Cc1cc(Nc2ccccc2)c2c([N+](=O)[O-])ccc(C)c2n1` gave Hep lipid drop 16, PHOSPHO1 inh -24, CHT inh inactive, HSF1 activator 2, CHT PAM inactive and HSF1 inhib 3.
Cc1ccccc1CN1CCNC(=O)C1CC(=O)NC1CCCCCCC1 (configuration not stated) was read as Hep lipid drop -11, PHOSPHO1 inh 34, CHT inh inactive, HSF1 activator 3, CHT PAM inactive and HSF1 inhib 4.
For c1ccc(Cn2nnnc2C(c2cccs2)N2CCCCCC2)cc1 (configuration not stated) the results were Hep lipid drop 18, PHOSPHO1 inh 8, CHT inh inactive, HSF1 activator 22, CHT PAM inactive and HSF1 inhib 0.
`COc1cccc(-c2nc(NCc3ccccc3)c3ccccc3n2)c1O` gave Hep lipid drop 69*, PHOSPHO1 inh 39, CHT inh inactive, HSF1 activator 33, CHT PAM inactive, HSF1 inhib 22, Lipid drop inh 55*, AML12 cytotox -0.68 and AML12 tox ATP -5.
Screening CCOc1cc(CNC(=O)CCCn2c(=O)c3cccn3c3cccnc32)cc(OCC)c1OCC returned Hep lipid drop 92*, PHOSPHO1 inh 42, CHT inh inactive, HSF1 activator 13, CHT PAM inactive, HSF1 inhib 4, Lipid drop inh 107*, AML12 cytotox 0.45 and AML12 tox ATP -2.
For c1cc2c3c(cccc3c1)NC1(CCC3(CC1)Nc1cccc4cccc(c14)N3)N2 the results were Hep lipid drop 51*, PHOSPHO1 inh -1, CHT inh inactive, HSF1 activator -16, CHT PAM inactive, HSF1 inhib -6, Lipid drop inh 14 and AML12 cytotox 0.33.
`CCOC(=O)c1cc(-c2ccc(F)cc2)n(CC(=O)NC(C)CC)c1C` (configuration not stated) gave Hep lipid drop 70*, PHOSPHO1 inh -1, CHT inh inactive, HSF1 activator 6, CHT PAM inactive, HSF1 inhib 3, Lipid drop inh 66*, AML12 cytotox -0.52 and AML12 tox ATP 13.
